Results reported in ChEMBL document CHEMBL1122000 (J Med Chem, 1982).

System: Rattus norvegicus
Assay: Antagonistic potency of compound after oral administration in rats
Type: functional
Conditions: not given
In short: (§1)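 Rats, 10 animals per dose level. Drugs were given as bases in saline vehicle, sc or orally. Antagonist activity was read in the hot-water tail-flick test. AD50 values were reported with limits.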

SMILES	AD50 [mg/kg]
O=C1CC[C@@]2(O)[C@H]3Cc4ccc(O)c5c4[C@@]2(CCN3CC2CC2)[C@H]1O5 [NALTREXONE]	1.35
C=CCN1CC[C@]23c4c5ccc(O)c4O[C@H]2C(=O)CC[C@@]3(OC)C1C5	>30
C=CCN1CC[C@]23c4c5ccc(O)c4O[C@H]2C(=O)CC[C@@]3(OCC)C1C5	3.8
CO[C@@]12CCC(=O)[C@@H]3Oc4c(O)ccc5c4[C@@]31CCN(CC1CC1)[C@@H]2C5	4.4
CCO[C@@]12CCC(=O)[C@@H]3Oc4c(O)ccc5c4[C@@]31CCN(CC1CC1)C2C5	1.5
C=CCN1CC[C@]23c4c5ccc(O)c4O[C@H]2C(=O)CC[C@@]3(O)[C@H]1C5 [NALOXONE]	13

System: Rattus norvegicus
Assay: (§2) Antagonistic potency of compound after subcutaneous administration in rats
Type: functional
Conditions: not given
In short: as §1

SMILES	AD50 [mg/kg]
O=C1CC[C@@]2(O)[C@H]3Cc4ccc(O)c5c4[C@@]2(CCN3CC2CC2)[C@H]1O5 [NALTREXONE]	0.009
C=CCN1CC[C@]23c4c5ccc(O)c4O[C@H]2C(=O)CC[C@@]3(OC)C1C5	0.041
C=CCN1CC[C@]23c4c5ccc(O)c4O[C@H]2C(=O)CC[C@@]3(OCC)C1C5	0.034
CO[C@@]12CCC(=O)[C@@H]3Oc4c(O)ccc5c4[C@@]31CCN(CC1CC1)[C@@H]2C5	0.019
CCO[C@@]12CCC(=O)[C@@H]3Oc4c(O)ccc5c4[C@@]31CCN(CC1CC1)C2C5	0.005
C=CCN1CC[C@]23c4c5ccc(O)c4O[C@H]2C(=O)CC[C@@]3(O)[C@H]1C5 [NALOXONE]	0.023

Species: Mus musculus
Assay: Concentration required for antagonistic activity of normorphine in the mouse vas deferens at the dose ratio of 2.
Type: functional
Conditions: not given

SMILES	Concentration [ng/mL]
O=C1CC[C@@]2(O)[C@H]3Cc4ccc(O)c5c4[C@@]2(CCN3CC2CC2)[C@H]1O5 [NALTREXONE]	0.165
C=CCN1CC[C@]23c4c5ccc(O)c4O[C@H]2C(=O)CC[C@@]3(OC)C1C5	0.46
C=CCN1CC[C@]23c4c5ccc(O)c4O[C@H]2C(=O)CC[C@@]3(OCC)C1C5	0.33
CO[C@@]12CCC(=O)[C@@H]3Oc4c(O)ccc5c4[C@@]31CCN(CC1CC1)[C@@H]2C5	0.26
CCO[C@@]12CCC(=O)[C@@H]3Oc4c(O)ccc5c4[C@@]31CCN(CC1CC1)C2C5	0.07
C=CCN1CC[C@]23c4c5ccc(O)c4O[C@H]2C(=O)CC[C@@]3(O)[C@H]1C5 [NALOXONE]	0.51

System: not listed separately
Assay: In vitro narcotic agonist potency of compound as ratio to normorphine (=1) was assessed in mouse vas deferens
Type: functional
Conditions: not given

SMILES	Potency ratio
CO[C@@]12CCC(=O)[C@@H]3Oc4c(O)ccc5c4[C@@]31CCN(CC1CC1)[C@@H]2C5	<0.063
CCO[C@@]12CCC(=O)[C@@H]3Oc4c(O)ccc5c4[C@@]31CCN(CC1CC1)C2C5	<0.12

System: not listed separately
Assay: Partition coefficient (logP)
Type: physicochemical
Conditions: octanol/water

SMILES	logP
O=C1CC[C@@]2(O)[C@H]3Cc4ccc(O)c5c4[C@@]2(CCN3CC2CC2)[C@H]1O5 [NALTREXONE]	3.047

Same assay, conditions: octanol/water; read-out: logP

SMILES	logP
C=CCN1CC[C@]23c4c5ccc(O)c4O[C@H]2C(=O)CC[C@@]3(OC)C1C5	2.52
C=CCN1CC[C@]23c4c5ccc(O)c4O[C@H]2C(=O)CC[C@@]3(OCC)C1C5	3.05
CO[C@@]12CCC(=O)[C@@H]3Oc4c(O)ccc5c4[C@@]31CCN(CC1CC1)[C@@H]2C5	3.05
CCO[C@@]12CCC(=O)[C@@H]3Oc4c(O)ccc5c4[C@@]31CCN(CC1CC1)C2C5	3.58
C=CCN1CC[C@]23c4c5ccc(O)c4O[C@H]2C(=O)CC[C@@]3(O)[C@H]1C5 [NALOXONE]	1.91

Species: Mus musculus
Assay: Concentration required for antagonistic activity of Met-enkephalin in the mouse vas deferens at the dose ratio of 2
Type: functional
Conditions: not given

SMILES	Concentration [ng/mL]
C=CCN1CC[C@]23c4c5ccc(O)c4O[C@H]2C(=O)CC[C@@]3(OC)C1C5	7.3

Species: Rattus norvegicus
Assay: Duration of action of compound was determined at the AD99 dose level in rats
Type: functional
Conditions: not given
In short: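 Rats, 10 per dose level; bases in saline vehicle given sc. Antagonism was followed in the hot-water tail-flick test at the AD99 dose, which was extrapolated from AD50 values. Duration of action is given in hours.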

SMILES	Duration [h]
O=C1CC[C@@]2(O)[C@H]3Cc4ccc(O)c5c4[C@@]2(CCN3CC2CC2)[C@H]1O5 [NALTREXONE]	5
C=CCN1CC[C@]23c4c5ccc(O)c4O[C@H]2C(=O)CC[C@@]3(OC)C1C5	4
C=CCN1CC[C@]23c4c5ccc(O)c4O[C@H]2C(=O)CC[C@@]3(OCC)C1C5	6
CO[C@@]12CCC(=O)[C@@H]3Oc4c(O)ccc5c4[C@@]31CCN(CC1CC1)[C@@H]2C5	8
CCO[C@@]12CCC(=O)[C@@H]3Oc4c(O)ccc5c4[C@@]31CCN(CC1CC1)C2C5	4
C=CCN1CC[C@]23c4c5ccc(O)c4O[C@H]2C(=O)CC[C@@]3(O)[C@H]1C5 [NALOXONE]	3

Species: Mus musculus
Assay: Concentration required for antagonistic activity of Met-enkephalin in the mouse vas deferens at the dose ratio of 2.
Type: functional
Conditions: not given

SMILES	Concentration [ng/mL]
O=C1CC[C@@]2(O)[C@H]3Cc4ccc(O)c5c4[C@@]2(CCN3CC2CC2)[C@H]1O5 [NALTREXONE]	9
C=CCN1CC[C@]23c4c5ccc(O)c4O[C@H]2C(=O)CC[C@@]3(OCC)C1C5	7.9
CO[C@@]12CCC(=O)[C@@H]3Oc4c(O)ccc5c4[C@@]31CCN(CC1CC1)[C@@H]2C5	11.5
CCO[C@@]12CCC(=O)[C@@H]3Oc4c(O)ccc5c4[C@@]31CCN(CC1CC1)C2C5	4.1
C=CCN1CC[C@]23c4c5ccc(O)c4O[C@H]2C(=O)CC[C@@]3(O)[C@H]1C5 [NALOXONE]	10.1

System: Rattus norvegicus
Assay: as §2
Type: functional
Conditions: not given

SMILES	AD99 [mg/kg]
O=C1CC[C@@]2(O)[C@H]3Cc4ccc(O)c5c4[C@@]2(CCN3CC2CC2)[C@H]1O5 [NALTREXONE]	0.05
C=CCN1CC[C@]23c4c5ccc(O)c4O[C@H]2C(=O)CC[C@@]3(OC)C1C5	0.15
C=CCN1CC[C@]23c4c5ccc(O)c4O[C@H]2C(=O)CC[C@@]3(OCC)C1C5	0.14
CO[C@@]12CCC(=O)[C@@H]3Oc4c(O)ccc5c4[C@@]31CCN(CC1CC1)[C@@H]2C5	0.25
CCO[C@@]12CCC(=O)[C@@H]3Oc4c(O)ccc5c4[C@@]31CCN(CC1CC1)C2C5	0.14
C=CCN1CC[C@]23c4c5ccc(O)c4O[C@H]2C(=O)CC[C@@]3(O)[C@H]1C5 [NALOXONE]	0.1

Target: T1, Opioid receptor (Rattus norvegicus, UniProt P33533+P34975+P33535)
Assay: Inhibition of stereospecific [3H]diprenorphine binding to opioid receptors of rat brain homogenates by 50% in the presence of Na
Conditions: not given

SMILES	IC50 [nM]
CO[C@@]12CCC(=O)[C@@H]3Oc4c(O)ccc5c4[C@@]31CCN(CC1CC1)[C@@H]2C5	16
CCO[C@@]12CCC(=O)[C@@H]3Oc4c(O)ccc5c4[C@@]31CCN(CC1CC1)C2C5	3.8

Target: T1, Opioid receptor
Assay: Inhibition of stereospecific [3H]diprenorphine binding to opioid receptors of rat brain homogenates by 50% in the absence of Na
Conditions: not given

SMILES	IC50 [nM]
CO[C@@]12CCC(=O)[C@@H]3Oc4c(O)ccc5c4[C@@]31CCN(CC1CC1)[C@@H]2C5	18
CCO[C@@]12CCC(=O)[C@@H]3Oc4c(O)ccc5c4[C@@]31CCN(CC1CC1)C2C5	8
